What all share (assay type): functional
The test system of test [1] is Listeria monocytogenes. The test is described as follows: Antimicrobial activity against Listeria monocytogenes ATCC 19111 assessed as growth inhibition rate at 4 mg/l after 72 hr by spectrophotometry. Particulars: ATCC 19111, 72 h, read-out: GI. The method in brief:
(§1)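 L. monocytogenes was grown at 30 °C in tryptic soy broth, subcultured for 18 h, and exposed to pure volatile compounds (>95% purity). Growth was followed by Bioscreen C optical density every 24 h for 72 h against a 10% Tween 80 control.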

Test [2] relates to Staphylococcus aureus. As to the kind of experiment: Antimicrobial activity against Staphylococcus aureus ATCC 25923 assessed as growth inhibition rate at 4 mg/l after 72 hr by spectrophotometry. The settings on record: ATCC 25923, 72 h, read-out: GI.
Test [3] relates to Vibrio parahaemolyticus. The test is described as follows: Antimicrobial activity against Vibrio parahaemolyticus ATCC 33844 assessed as growth inhibition rate at 4 mg/l after 72 hr by spectrophotometry. The settings on record: ATCC 33844, 72 h, read-out: GI.
The test system of test [4] is Salmonella typhimurium. As to the kind of experiment: Antimicrobial activity against Salmonella enterica subsp. enterica serovar Typhimurium ATCC 14028 assessed as growth inhibition rate at 4 mg/l after 72 hr by spectrophotometry. Particulars: ATCC 14028, 72 h, read-out: GI. The method, boiled down:
(§2)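 Salmonella Typhimurium ATCC 14028 grown in nutrient broth at 30 °C, precultured 24 h, then subcultured 1:100 for 18 h before testing. Single volatile compounds (>95% pure) were added. OD was read every 24 h over 72 h in a Bioscreen C, with 10% Tween 80 as the comparison control.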

In test [5] the test system is Escherichia coli. The test is described as follows: Antimicrobial activity against Escherichia coli O157:H7 ATCC 43894 assessed as growth inhibition rate at 4 mg/l after 72 hr by spectrophotometry. Particulars: O157:H7 ATCC 43894, 72 h, read-out: GI.
The subject of test [6] is Bacillus cereus. As to the kind of experiment: Antimicrobial activity against Bacillus cereus ATCC 11778 assessed as growth inhibition rate at 4 mg/l after 72 hr by spectrophotometry. The settings on record: ATCC 11778, 72 h, read-out: GI. The method in brief: (§3)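 Pure volatile compounds (purity >95%; one at 90%) were tested against B. cereus ATCC 11778. The strain was grown at 30 °C in nutrient broth for 24 h, then subcultured for 18 h. Optical density was read in a Bioscreen C every 24 h for 72 h, with 10% Tween 80 as the control.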

Test [7] has as its system Listeria monocytogenes. As to the kind of experiment: Antimicrobial activity against Listeria monocytogenes ATCC 19111 assessed as growth inhibition rate at 64.76 mg/l after 72 hr by spectrophotometry. Particulars: ATCC 19111, 72 h, read-out: GI. The method in brief: as §1
Test [8] deals with Vibrio parahaemolyticus. The test is described as follows: Antimicrobial activity against Vibrio parahaemolyticus ATCC 33844 assessed as growth inhibition rate at 64.76 mg/l after 72 hr by spectrophotometry. Particulars: ATCC 33844, 72 h, read-out: GI.
Test [9] concerns Staphylococcus aureus. As to the kind of experiment: Antimicrobial activity against Staphylococcus aureus ATCC 25923 assessed as growth inhibition rate at 64.76 mg/l after 72 hr by spectrophotometry. The settings on record: ATCC 25923, 72 h, read-out: GI.
The test system of test [10] is Escherichia coli. As to the kind of experiment: Antimicrobial activity against Escherichia coli O157:H7 ATCC 43894 assessed as growth inhibition rate at 64.76 mg/l after 72 hr by spectrophotometry. The settings on record: O157:H7 ATCC 43894, 72 h, read-out: GI. The method, boiled down:
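Authentic volatiles (>95% purity; 2,4-heptadienal 90%) tested against 18 h subcultures. Growth media: E. coli O157:H7 and S. aureus in tryptic soy broth at 37 °C; L. monocytogenes in tryptic soy broth at 30 °C; V. parahaemolyticus in tryptic soy broth + 3% NaCl at 37 °C; S. typhimurium in nutrient broth at 30 °C. Bioscreen C OD every 24 h for 72 h versus 10% Tween 80 control.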

The test system of test [11] is Salmonella typhimurium. The test is described as follows: Antimicrobial activity against Salmonella enterica subsp. enterica serovar Typhimurium ATCC 14028 assessed as growth inhibition rate at 64.76 mg/l after 72 hr by spectrophotometry. The settings on record: ATCC 14028, 72 h, read-out: GI.
Test [12] relates to Bacillus cereus. The test is described as follows: Antimicrobial activity against Bacillus cereus ATCC 11778 assessed as growth inhibition rate at 64.76 mg/l after 72 hr by spectrophotometry. Particulars: ATCC 11778, 72 h, read-out: GI. The method, boiled down: as §3
The test system of test [13] is Listeria monocytogenes. As to the kind of experiment: Antimicrobial activity against Listeria monocytogenes ATCC 19111 assessed as growth inhibition rate at 1470.8 mg/l after 72 hr by spectrophotometry. Particulars: ATCC 19111, 72 h, read-out: GI. The method in brief:
as §1

The test system of test [14] is Escherichia coli. As to the kind of experiment: Antimicrobial activity against Escherichia coli O157:H7 ATCC 43894 assessed as growth inhibition rate at 1470.8 mg/l after 72 hr by spectrophotometry. Particulars: O157:H7 ATCC 43894, 72 h, read-out: GI.
Test [15] concerns Bacillus cereus. As to the kind of experiment: Antimicrobial activity against Bacillus cereus ATCC 11778 assessed as growth inhibition rate at 1470.8 mg/l after 72 hr by spectrophotometry. Particulars: ATCC 11778, 72 h, read-out: GI. The method, boiled down:
as §3

The subject of test [16] is Salmonella typhimurium. As to the kind of experiment: Antimicrobial activity against Salmonella enterica subsp. enterica serovar Typhimurium ATCC 14028 assessed as growth inhibition rate at 1470.8 mg/l after 72 hr by spectrophotometry. The settings on record: ATCC 14028, 72 h, read-out: GI. The method, boiled down:
as §2

For test [17], the system named is Staphylococcus aureus. The test is described as follows: Antimicrobial activity against Staphylococcus aureus ATCC 25923 assessed as growth inhibition rate at 1470.8 mg/l after 72 hr by spectrophotometry. Particulars: ATCC 25923, 72 h, read-out: GI.
The test system of test [18] is Vibrio parahaemolyticus. As to the kind of experiment: Antimicrobial activity against Vibrio parahaemolyticus ATCC 33844 assessed as growth inhibition rate at 1470.8 mg/l after 72 hr by spectrophotometry. The settings on record: ATCC 33844, 72 h, read-out: GI.
Test [19] concerns Vibrio parahaemolyticus. As to the kind of experiment: Antimicrobial activity against Vibrio parahaemolyticus ATCC 33844 assessed as growth inhibition rate at 3.8 mg/l after 72 hr by spectrophotometry. Particulars: ATCC 33844, 72 h, read-out: GI.
Test [20] concerns Salmonella typhimurium. As to the kind of experiment: Antimicrobial activity against Salmonella enterica subsp. enterica serovar Typhimurium ATCC 14028 assessed as growth inhibition rate at 3.8 mg/l after 72 hr by spectrophotometry. The settings on record: ATCC 14028, 72 h, read-out: GI. The method in brief:
as §2

The subject of test [21] is Escherichia coli. The test is described as follows: Antimicrobial activity against Escherichia coli O157:H7 ATCC 43894 assessed as growth inhibition rate at 3.8 mg/l after 72 hr by spectrophotometry. The settings on record: O157:H7 ATCC 43894, 72 h, read-out: GI.
The subject of test [22] is Listeria monocytogenes. The test is described as follows: Antimicrobial activity against Listeria monocytogenes ATCC 19111 assessed as growth inhibition rate at 3.8 mg/l after 72 hr by spectrophotometry. Particulars: ATCC 19111, 72 h, read-out: GI. The method in brief: as §1
Test [23] relates to Staphylococcus aureus. As to the kind of experiment: Antimicrobial activity against Staphylococcus aureus ATCC 25923 assessed as growth inhibition rate at 3.8 mg/l after 72 hr by spectrophotometry. Particulars: ATCC 25923, 72 h, read-out: GI.
Test [24] concerns Bacillus cereus. The test is described as follows: Antimicrobial activity against Bacillus cereus ATCC 11778 assessed as growth inhibition rate at 3.8 mg/l after 72 hr by spectrophotometry. The settings on record: ATCC 11778, 72 h, read-out: GI. The method in brief: as §3

The structures appear in SMILES notation.

For `CC1=CC[C@@H]2C3C(C(C)C)CCC2(C)[C@@H]13` (stereo partly drawn) [(-)-ALPHA-COPAENE], the inhibition of growth at 4 µg/mL with Listeria monocytogenes [1] turned out to be 0%; in the test with Staphylococcus aureus [2], 5.7%; with Vibrio parahaemolyticus [3], 0%; in the test with Salmonella typhimurium [4], 0.1%; with Escherichia coli [5], 0%; in the test on Bacillus cereus [6], 5.9%.
As to `C/C1=C\CC/C(C)=C/CC(C)(C)/C=C/C1` [ALPHA-HUMULONE], the inhibition of growth at 64.76 µg/mL is 13.9% in the test with Listeria monocytogenes [7]; 15.7% in the test on Vibrio parahaemolyticus [8]; 6.6% in the test on Staphylococcus aureus [9]; 4.6% with Escherichia coli [10]; 6.9% in the test with Salmonella typhimurium [11]; 40.1% with Bacillus cereus [12].
On to `C=C1CC/C=C(/C)CC[C@@H]2[C@@H]1CC2(C)C` [CARYOPHYLLENE], for which the inhibition of growth at 1470.8 µg/mL came out at 7.2% in the test with Listeria monocytogenes [13]; 12.8% with Escherichia coli [14]; 32.1% with Bacillus cereus [15]; 10.2% in the test with Salmonella typhimurium [16]; 54.7% in the test on Staphylococcus aureus [17]; 26.5% in the test with Vibrio parahaemolyticus [18].
In the case of `C=CC(C)(O)CCC=C(C)C` (centres undefined) [LINALOOL], the inhibition of growth at 3.8 µg/mL in the test with Vibrio parahaemolyticus [19] is 0%; in the test with Salmonella typhimurium [20] it was 8.2%; with Escherichia coli [21] it was 2.1%; with Listeria monocytogenes [22], 0.6%; with Staphylococcus aureus [23], 2.6%; with Bacillus cereus [24], 8.6%.

The record behind these values is ChEMBL document CHEMBL3046951, “Volatile constituents from the leaves of Callicarpa japonica Thunb. and their antibacterial activities” (2004).
